# Only some compounds are listed: those with a hit (about 3.1% of all), similar ones and a draw of the others.
# Cneo AK release = Cryptococcus neoformans lysis via adenylate kinase release; lysis activity, % at 15 µM; 0.2% of 360,000 active; AID 651654; C. neoformans lysis, adenylate kinase release luminescence, 4 h; normalised: neutral wells 0, clomiphene wells 100;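 active means mean lysis activity across replicates of at least 80%, whatever share of replicates individually reach that level; inactive means mean lysis activity below 80%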
#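 Assay system: log-phase C. neoformans yeast / Quantity: yeast cell density of 5 × 10^6 cells/mL / Medium: fresh YPD growth medium / Compound: single dose / Timing: static 4 h at 37 °C with compound, 1 h detection / Measured by: adenylate kinase release luminescence / Read-out: lysis from increased AK signal / Benchmarks: Clomiphene as positive lysis control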
# GSIS activator = primary screen for activators of insulin secretion dependent on glucose, INS-1E cells, GLuc reporter luminescence; AID 743287; INS-1E GLuc reporter insulin secretion, 2-3 h; 0.61% of 370,000 active; activation, % at 16.6 µM;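 active means lowest replicate activation of at least 40%, so every replicate reaches that level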;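 further: 0% = median of neutral control wells and 100% = median of IBMX positive control wells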
# F508del corr = CFTR F508del correction in bronchial cells. CFBE cells, YFP halide quenching; stimulated with forskolin plus potentiator P3; % fluorescence drop versus neutral controls. activity (quench increase), % at 7.58 µM. 0.36% of 350,000 active;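 active means mean added fluorescence quench of at least 8% versus neutral control, with both replicates also reaching 8%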;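 further: cells transiently co-express mutant CFTR-F508del with the halide-sensitive YFP; corrector assay measuring rescue of mutant channel to the surface after 24 h compound exposure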
# HIV Env fusion = blocks HIV Env-driven cell-cell fusion; HeLa-JRFL Env/CEM21 cell fusion, luciferase; inhibition, % at 12.3 µM; 1.1% of 360,000 active;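 active means mean replicate inhibition score of at least 50 and every replicate individually at or above 50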;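 further: 0% = plate neutral controls and 100% = maraviroc near 300 nM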
# rRNA inh HTS = inhibits bacterial ribosomal RNA function over humanized ribosomes; AID 720706; E. coli WT GFP vs humanized-ribosome RFP mutants, fluorescence, 24 h; hits give low values; DMSO median 0, no signal -100; 1.6% of 350,000 active; GFP signal change (wild-type ribosome), % (concentration not given with the values);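 active means significant combined selectivity score with lowered wild-type GFP, culture density cut under 30%, mutant RFP and density less affected; inactive means any of these conditions unmet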
# miR122 inh = miR-122 inhibition in Huh7 cells. 0.3% of 340,000 active. AID 602342. Huh7 miR-122 Renilla luciferase sensor, 48 h; neutral wells = 0, positive control = 100. activation (reporter increase), % at 12.5 µM;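 active means mean replicate activation score at least 90 and every replicate individually at or above 90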;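 further: higher luciferase means less miR-122 activity so hits act as miR-122 inhibitors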
# Numbers without * were called inactive; x = no result shown; [ ] = remark or other dose.
SMILES,Cneo AK release,GSIS activator,F508del corr,HIV Env fusion,rRNA inh HTS,miR122 inh
O=C(c1ccccc1F)N1C[C@H]2[C@@H](c3ccccc31)[C@H](CO)N2C(=O)c1ccncc1,42.8,9.5,-1.0,x,0.4,-2.8[16.7 µM]
CN=c1scc(-c2cccs2)n1/N=C/c1ccc(O)c(O)c1O,x,-2.1,1.1,-253.3,-13.2,x
COc1ccc(CNCC(=O)Nc2ccccc2-n2cccc2)cc1,x,-0.5,10.5*,-29.4,-18.2,x
COc1ccccc1S(=O)(=O)N[C@H]1CC[C@@H](CC(=O)N2CCN(C)CC2)O[C@H]1CO,-4.8,9.4,-2.2,57.0*[16.7 µM],1.6,-9.5[16.7 µM]
Nc1nc(NCc2ccccc2)nc(NCCO)c1[N+](=O)[O-],-2.7,9.6,1.1,63.2*,4.3,-6.5
C[C@H]1CN([C@@H](C)CO)C(=O)c2cc(C#CCc3ccccc3)cnc2O[C@H]1CN(C)Cc1cccnc1,2.2,-19.1,-0.9,-8.1[16.7 µM],5.9,1.0[16.7 µM]
CCN(CC)C(=O)Cn1c(=O)oc2ccccc21,x,41.5*,1.6,-5.1,15.0,x
CCOC(=O)C1C(=O)C=C(c2ccc(C)cc2)CC1c1ccccc1 (centres undefined),x,-5.1,2.3,0.2,-14.4,x
CCC(=O)N(C)C[C@@H]1Oc2ncc(-c3ccc(C#N)cc3)cc2C(=O)N([C@@H](C)CO)C[C@@H]1C,1.2,2.0,0.0,-3.7[16.7 µM],-0.4,-0.2[16.7 µM]
O=C(Nc1cccc(NC(=O)c2cccs2)c1)c1ccc(Br)o1,4.5,-4.8,1.6,7.3,-19.9,-28.6
Cc1cc(C(=O)OCC(=O)NCCc2ccc(S(N)(=O)=O)cc2)c2ccccc2n1,3.0,2.9,3.2,-1.6,3.5,x
C[C@H](CO)N1C[C@H](C)[C@@H](CN(C)CC2CC2)Oc2ccc(NS(C)(=O)=O)cc2CC1=O,-8.7,-5.7,0.4,57.6*[16.7 µM],6.0,-4.6[16.7 µM]
COc1cc(OC)cc(C(=O)Nc2cccnc2)c1,x,11.2,1.5,2.8,8.7,x
Oc1ccc(/C=N/Nc2ccnc3cc(Cl)ccc23)c(O)c1,-5.4,25.6,-7.8,-14.6,-32.7*,19.3
O=C(NCCOc1ccccc1F)c1cc([N+](=O)[O-])ccc1N1CCOCC1,-9.7,-4.6,8.3*,63.2*,6.2,-0.4
CCOC(=O)Cn1c(=NC(=O)c2nc3ccccc3s2)sc2cc(S(N)(=O)=O)ccc21,-2.7,67.5*,x,-15.8,x,x
Cc1ccc(OCC(=O)O/N=C(\N)Cc2cccs2)cc1C,0.2,x,x,x,x,-4.2
O=[N+]([O-])c1cc(Cl)ccc1NCCNc1ncc(C(F)(F)F)cc1Cl,x,57.6*,x,x,x,-4.9
COc1ccc(C(=O)N2CCc3cc(OC)c(OC)cc3C2c2ccc(OC)c(OC)c2)cc1OC (centres undefined),4.2,48.2*,6.1,2.4,-2.8,x
C[C@H](CO)N1C[C@H](C)[C@H](CN(C)CC2CCCCC2)Oc2ccc(NC(=O)Nc3ccc4c(c3)OCO4)cc2C1=O,82.6*,-2.4,-1.1,27.7[16.7 µM],3.3,58.7[16.7 µM]
COc1cccc(S(=O)(=O)N(C)C[C@H]2Oc3cc(C#CCC(C)C)ccc3S(=O)(=O)N([C@H](C)CO)C[C@H]2C)c1,2.6,-8.0,-2.8,72.9*[16.7 µM],-1.9,39.6[16.7 µM]
O=C(NCC[C@H]1CC[C@@H](NC(=O)c2ccccc2F)[C@H](CO)O1)c1cnccn1,-0.1,2.4,-0.2,16.7[16.7 µM],-1.4,x
Cc1cc(NC(=O)CSCC(=O)NCc2cccc(C(F)(F)F)c2)no1,x,-7.7,-1.5,12.8,-0.6,x
C[C@@H]1CN([C@@H](C)CO)C(=O)c2cc(-c3ccccc3F)cnc2O[C@H]1CN(C)C(=O)NC1CCCC1,5.2,3.8,2.2,-21.8[16.7 µM],-5.2,-21.0[16.7 µM]
COc1ccccc1C#Cc1ccc([C@@H]2[C@H]3CN(CCC(F)(F)F)CCCCN3[C@H]2CO)cc1,81.5*,-34.7,0.4,x,-58.6,-4.8[16.7 µM]
SMILES,Cneo AK release,GSIS activator,F508del corr,HIV Env fusion,rRNA inh HTS,miR122 inh
Cc1ccc(-c2cc(Cc3ccccc3)c(=O)[nH]n2)cc1,0.3,6.5,-0.6,-4.5,-36.5*,-6.6
Cc1ccc(Nc2cc(C)nc(NCc3ccccc3)n2)cc1,x,-14.4,-25.1,151.4*,-60.2,x
CCCNC(=O)N1[C@@H]2CN(C(=O)Nc3ccc(F)cc3)c3ccccc3[C@@H]2[C@@H]1CO,-2.4,-6.8,-0.6,x,-4.2,3.8[16.7 µM]
CCC(=O)Nc1ccc2c(c1)OC[C@@H](C)N(CC1CCOCC1)C[C@@H](C)[C@H](OC)CN(C)C2=O,-4.0,5.9,-0.3,-10.7[16.7 µM],0.5,-2.6[16.7 µM]
CCOC(=O)[C@]12Cc3c(cc(OC)c(OC)c3OC)[C@H]1N(Cc1ccccc1)C(=O)c1cc(OC)ccc12,x,-5.4,0.6,36.1,3.2,x
COc1ccc2c3c([nH]c2c1)[C@H](CO)N(Cc1cccnc1)CC31CN(C(=O)c2cccnc2)C1,x,-5.0,x,x,0.3,x
C[C@@H]1CN([C@H](C)CO)C(=O)c2cc(NC(=O)Nc3ccc4c(c3)OCO4)ccc2O[C@H]1CN(C)Cc1ccncc1,-0.5,0.0,-0.9,58.2*,0.3,-8.3[16.7 µM]
C/C(=N\Nc1ccc(S(=O)(=O)Nc2ccc(Cl)cc2)cc1[N+](=O)[O-])c1ccc(N2CCOCC2)cc1,-2.5,-33.0,x,-17.4,x,170.1*
O=C(c1ccc(F)cc1)N1CC(=O)N2[C@H](CO)[C@H](c3ccc(-c4ccccc4)cc3)[C@H]2C1,x,-8.8,-1.8,x,-4.8,x
CCN1CCN(c2cc(C)c3cc(NC(=O)c4ccc(OC)c(OC)c4)ccc3n2)CC1,-1.1,x,13.4*,-41.0,2.7,-4.3
COc1cc2cc(CCCOC(=O)c3ccc(Br)cc3)oc(=O)c2cc1OC,-0.2,x,0.5,-34.0,-24.7,-1.1
O=S(=O)(Nc1ccc2nc(C(F)(F)F)[nH]c2c1)c1ccccc1,-2.1,x,x,x,x,-0.2
Cc1ccc(S(=O)(=O)N(CC(=O)Nc2ccc(C)cc2C)C(=O)N2CCN(C)CC2)cc1,3.2,221.3*,3.3,10.2,20.4,0.0
CC(C)NC(=O)N(C)C[C@@H]1Oc2ccc(N(C)C)cc2CC(=O)N(C)C[C@@H]1C,x,14.1,x,x,-0.4,x
CCN1[C@@H]2c3ccc(-c4cccc(F)c4)c(=O)n3C[C@@H]2[C@@H](CO)[C@@H]1C(=O)N1CCCCC1,-1.8,0.4,x,-12.2[16.7 µM],-1.0,x
CCCc1cc(NCC2CCCO2)n2c(nc3ccccc32)c1C#N (centres undefined),-1.1,56.6*,x,23.1,x,12.9
CCC(C)c1ccc(NC(=S)N2CCN(c3ccccn3)CC2)cc1 (centres undefined),104.8*,-44.6,-0.4,x,-27.2,x
CCN1CCN(c2cc(C)c3cc(NC(=S)NCCN(C)C)ccc3n2)CC1,1.5,0.5,1.2,-14.1,7.9,x
CC(C)NC(=O)Nc1ccc2c(c1)C(=O)N([C@@H](C)CO)C[C@@H](C)[C@@H](CN(C)Cc1ccc(Oc3ccccc3)cc1)O2,0.1,-26.3,-0.5,x,-2.6,60.8[16.7 µM]
